Measured values gathered from unrelated publications.
Protocols differ between the studies behind these lines.
Target: Serine/threonine-protein kinase Nek4 (NEK4, Homo sapiens, UniProt P51957)

Compound	assay	setting	remaining binding [%]
COc1cnc(Nc2cccc(S(N)(=O)=O)c2)nc1N1CCN(c2ccccc2)CC1	binding, competition with immobilised ligand	1 µM	95
Cn1nc(C(=O)NCc2ccc(C(=O)O)cc2)cc1-c1ccc2[nH]ccc2c1	cell-free assay, competition with immobilised ligand	0.1 µM	84
O=C(Nc1c[nH]nc1C(=O)NC1CCNCC1)c1cc(F)cc(F)c1	binding, competition with immobilised ligand	1 µM	91
O=C(NCCCN1CCOCC1)c1ccc(Nc2ncc(Cl)c(-c3ccc(Cl)s3)n2)cc1	binding, competition with immobilised ligand	1 µM	40
CC(=O)C1=C(C)N(c2cccc(C(F)(F)F)c2)C(=O)N[C@@H]1c1ccc(C#N)nc1	cell-free assay, competition with immobilised ligand	1 µM	93.9
C=CC(=O)N1CCC(C(=O)NCC(=O)N2CCN(c3nc(-c4cnc(N)nc4C(F)F)nc(N4CCOCC4)n3)CC2)CC1	binding, competition with immobilised ligand	1 µM	81
c1cnn2ncc(-c3ccnc(N4CCC45COC5)n3)c2c1	binding	1 µM	68
O=C(Nc1cccnn1)N1CC(C/C=C/c2cncc(Oc3ccc(C(F)(F)F)cn3)n2)C1	cell-free assay, competition with immobilised ligand	1 µM	95
CCN1CCN(Cc2ccc(C(=O)Nc3ccc(C)c(Oc4ccc5c(c4)CC(=O)N5)c3)cc2C(F)(F)F)CC1	binding, competition with immobilised ligand	1 µM	100
CN(CCCC(F)(F)F)c1nccc(-c2cnn3ncccc23)n1	binding	1 µM	92
CNC(=O)[C@@H]1CC[C@@H](n2c(-c3ccc4cnccc4c3)nc3ccc(C(=O)NCc4cccc(C(N)=O)c4)cc32)C1	binding, competition with immobilised ligand	1 µM	100
N[C@H]1CCN(c2nccc(-c3cnn4ncccc34)n2)C1	binding	1 µM	100
C[C@H](c1cccc(C#N)c1)n1cc(Cl)cc(C(N)=O)c1=N	cell-free assay, competition with immobilised ligand	1 µM	100
O=C(c1ccc(Nc2nccc(-c3cc4ccccc4s3)n2)cc1)N1CCC(N2CCCC2)CC1	binding, competition with immobilised ligand	1 µM	100
C[C@@H](c1ccc(-n2cnc3c(N)ncnc32)cc1)N1CCc2nn(C)c(Cc3ccccc3)c2C1=O	binding, competition with immobilised ligand	0.1 µM	82
C[C@H]1CCN(c2nccc(-c3cnn4ncccc34)n2)C1	binding	1 µM	81
CC1=C(C#N)C(c2ccc3c(c2)c(NC(=O)c2ccccc2C)nn3C)C(C#N)=C(C)N1	cell-free assay, competition with immobilised ligand	1 µM	100
CN(c1nccc(-c2cnn3ncccc23)n1)C1CC1	binding	1 µM	100
CO[C@@H](C)c1c(Nc2ccc([C@H](N(C)C(=O)C3CCS(=O)(=O)CC3)C(F)(F)F)cc2)cnc2cc(Cl)nn12	cell-free assay, competition with immobilised ligand	1 µM	90
CC1CCCN1c1nccc(-c2cnn3ncccc23)n1 (stereo not drawn)	binding	1 µM	100
O=C(c1ccc(Nc2ncc(Cl)c(-c3cc4ccccc4s3)n2)cc1)N1CCC(N2CCCC2)CC1	binding, competition with immobilised ligand	1 µM	48
